According to ChEMBL document CHEMBL2146445, “Discovery of BIIB042, a Potent, Selective, and Orally Bioavailable γ-Secretase Modulator” (ACS Med Chem Lett, 2011):

Assays:
[1] = Half life in dog at 1 mg/kg, iv; assay type: ADME, organism-based, Canis lupus familiaris; parameters: dose 1 mg/kg, route intravenous; conditions: in vivo
How it was run: (§1)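 Single-dose PK in rats, dogs and cynomolgus monkeys. The compound was given iv at 1 mg/kg in EtOH:PEG400:water (10:40:50) at 1 mL/kg. […] Values are mean ± SD, n = 3.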

[2] = AUC (0 to 24 hrs) in rat at 1 mg/kg, iv; assay type: ADME, organism-based; parameters: time < 24 hr, dose 1 mg/kg, route intravenous; conditions: plasma; how it was run: as §1
[3] = Cmax in dog at 10 mg/kg, po; assay type: ADME, organism-based, Canis lupus familiaris; parameters: dose 10 mg/kg, route oral; conditions: in vivo
How it was run: (§2)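 Single oral dose of 10 mg/kg given to rats, dogs or cynomolgus monkeys. The crystalline HCl salt was suspended in 0.5% CMC with 0.2% Tween80 and dosed at 5 mL/kg. […] Parameters are reported as mean ± SD, n = 3.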

[4] = Tmax in dog at 10 mg/kg, po; assay type: ADME, organism-based, Canis lupus familiaris; parameters: dose 10 mg/kg, route oral; conditions: in vivo
How it was run: (§3)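 Single dose to rats, dogs and cynomolgus monkeys. IV at 1 mg/kg in EtOH:PEG400:water (10:40:50), 1 mL/kg. Oral at 10 mg/kg as crystalline HCl salt suspension in 0.5% CMC, 0.2% Tween80, 5 mL/kg. Plasma sampled over 0–24 h. Values are mean ± SD, n = 3.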

[5] = Half life in cynomolgus monkey at 1 mg/kg, iv; assay type: ADME, organism-based, Macaca fascicularis; parameters: dose 1 mg/kg, route intravenous; conditions: in vivo; how it was run: as §1
[6] = Oral bioavailability in cynomolgus monkey at 10 mg/kg; assay type: ADME, organism-based, Macaca fascicularis; conditions: in vivo; how it was run: as §3
[7] = Half life in rat at 10 mg/kg, po; assay type: ADME, organism-based; parameters: dose 10 mg/kg, route oral; conditions: in vivo; how it was run: as §2
[8] = Plasma clearance in rat at 1 mg/kg, iv; assay type: ADME, organism-based; parameters: dose 1 mg/kg, route intravenous; how it was run: as §3
[9] = Volume of distribution at steady state in cynomolgus monkey at 1 mg/kg, iv; assay type: ADME, organism-based, Macaca fascicularis; parameters: dose 1 mg/kg, route intravenous; conditions: in vivo, read-out: Vdss; how it was run: as §3
[10] = Oral bioavailability in rat at 10 mg/kg; assay type: ADME, organism-based; conditions: in vivo; how it was run: as §3
[11] = Plasma clearance in dog at 1 mg/kg, iv; assay type: ADME, organism-based, Canis lupus familiaris; parameters: dose 1 mg/kg, route intravenous; how it was run: as §3
[12] = Half life in cynomolgus monkey at 10 mg/kg, po; assay type: ADME, organism-based, Macaca fascicularis; parameters: dose 10 mg/kg, route oral; conditions: in vivo; how it was run: as §2
[13] = AUC (0 to 24 hrs) in cynomolgus monkey at 10 mg/kg, po; assay type: ADME, organism-based, Macaca fascicularis; parameters: time < 24 hr, dose 10 mg/kg, route oral; conditions: plasma
[14] = Cmax in rat at 10 mg/kg, po; assay type: ADME, organism-based; parameters: dose 10 mg/kg, route oral; conditions: in vivo; how it was run: as §2
[15] = Cmax in cynomolgus monkey at 10 mg/kg, po; assay type: ADME, organism-based, Macaca fascicularis; parameters: dose 10 mg/kg, route oral; conditions: in vivo; how it was run: as §2
[16] = Tmax in cynomolgus monkey at 10 mg/kg, po; assay type: ADME, organism-based, Macaca fascicularis; parameters: dose 10 mg/kg, route oral; conditions: in vivo; how it was run: as §3
[17] = AUC (0 to 24 hrs) in dog at 1 mg/kg, iv; assay type: ADME, organism-based, Canis lupus familiaris; parameters: time < 24 hr, dose 1 mg/kg, route intravenous; conditions: plasma; how it was run: as §1
[18] = AUC (0 to 24 hrs) in dog at 10 mg/kg, po; assay type: ADME, organism-based, Canis lupus familiaris; parameters: time < 24 hr, dose 10 mg/kg, route oral; conditions: plasma
[19] = AUC (0 to 24 hrs) in cynomolgus monkey at 1 mg/kg, iv; assay type: ADME, organism-based, Macaca fascicularis; parameters: time < 24 hr, dose 1 mg/kg, route intravenous; conditions: plasma; how it was run: as §1
[20] = Tmax in rat at 10 mg/kg, po; assay type: ADME, organism-based; parameters: dose 10 mg/kg, route oral; conditions: in vivo; how it was run: as §3
[21] = Volume of distribution at steady state in rat at 1 mg/kg, iv; assay type: ADME, organism-based; parameters: dose 1 mg/kg, route intravenous; conditions: in vivo, read-out: Vdss; how it was run: as §3
[22] = Volume of distribution at steady state in dog at 1 mg/kg, iv; assay type: ADME, organism-based, Canis lupus familiaris; parameters: dose 1 mg/kg, route intravenous; conditions: in vivo, read-out: Vdss; how it was run: as §3
[23] = Thermodynamic solubility of the compound; assay type: physicochemical; conditions: read-out: Therm_solubility
How it was run: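 Thermodynamic solubility measured on the crystalline HCl salt.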

[24] = Half life in rat at 1 mg/kg, iv; assay type: ADME, organism-based; parameters: dose 1 mg/kg, route intravenous; conditions: in vivo; how it was run: as §1
[25] = Half life in dog at 10 mg/kg, po; assay type: ADME, organism-based, Canis lupus familiaris; parameters: dose 10 mg/kg, route oral; conditions: in vivo; how it was run: as §2
[26] = Plasma clearance in cynomolgus monkey at 1 mg/kg, iv; assay type: ADME, organism-based, Macaca fascicularis; parameters: dose 1 mg/kg, route intravenous; how it was run: as §3
[27] = Oral bioavailability in dog at 10 mg/kg; assay type: ADME, organism-based, Canis lupus familiaris; conditions: in vivo; how it was run: as §3
[28] = AUC (0 to 24 hrs) in rat at 10 mg/kg, po; assay type: ADME, organism-based; parameters: time < 24 hr, dose 10 mg/kg, route oral; conditions: plasma

half-life [1]: 1.3 h
AUC(0-t) at 24 h [2]: 10400 ng·h/mL
Cmax [3]: 1400 ng/mL
Tmax [4]: 1.3 h
half-life [5]: 11.2 h
bioavailability [6]: 106%
half-life [7]: 6.6 h
clearance [8]: 1.5 mL/min/kg
Vd [9]: 1.7 L/kg
bioavailability [10]: 47%
clearance [11]: 14 mL/min/kg
half-life [12]: 25 h
AUC(0-t) at 24 h [13]: 48000 ng·h/mL
Cmax [14]: 6000 ng/mL
Cmax [15]: 5900 ng/mL
Tmax [16]: 2 h
AUC(0-t) at 24 h [17]: 1200 ng·h/mL
AUC(0-t) at 24 h [18]: 5200 ng·h/mL
AUC(0-t) at 24 h [19]: 4700 ng·h/mL
Tmax [20]: 1.7 h
Vd [21]: 0.8 L/kg
Vd [22]: 0.9 L/kg
solubility thermodynamic [23]: 20 µg/mL
half-life [24]: 7.2 h
half-life [25]: 2.3 h
clearance [26]: 3.7 mL/min/kg
bioavailability [27]: 44%
AUC(0-t) at 24 h [28]: 49700 ng·h/mL
SMILES: CC1CCN([C@H](c2ccc(F)cc2)c2ccc([C@@H](C)C(=O)O)cc2-c2ccc(C(F)(F)F)cc2)CC1.Cl
